Experiment [1] addresses Nitric oxide synthase 1 (Rattus norvegicus) (UniProt P29476). The experiment in a line: Inhibition of nNOS in Wistar rat striata assessed as conversion of L-[3H]arginine to L-[3H]citrulline at 1 mM by liquid scintillation spectroscopy. A digest of the protocol: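 Male Wistar rats (200–250 g); fresh striata homogenized in Tris buffer (pH 7.6) with protease inhibitors, spun 1000 g 5 min, supernatant used. Incubation: 25 mM Tris, 1 mM DTT, 30 µM H4-biopterin, 10 µM FAD, 0.1 mM CaCl2, 10 µM L-arginine plus 50 nM L-[3H]-arginine; started with NADPH (0.75 mM final) and compound in DMSO (1 mM final), 37 °C 30 min. Dowex-50W separation; NADPH-omitted blank subtracted; mean ± SEM, three experiments in triplicate.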

The target in experiment [2] is Nitric oxide synthase, inducible (Rattus norvegicus) (UniProt Q06518). The experiment in a line: Inhibition of iNOS in LPS-induced rat lungs assessed as conversion of L-[3H]arginine to L-[3H]citrulline at 1 mM by liquid scintillation spectroscopy. A digest of the protocol: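 iNOS induced by LPS 20 mg/kg i.v. in rats; lungs taken 8 h later, homogenized in ice-cold Tris buffer (pH 7.6) with protease inhibitors, then incubated with 10 mM EDTA to remove nNOS activity. Activity read as [3H]-citrulline from L-[3H]-arginine by the striatal-assay procedure, compound at 1 mM final, 37 °C 30 min; mean ± SEM, three experiments in triplicate.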
Chain of Nitric oxide synthase, inducible (Rattus norvegicus) (Q06518 whole entry): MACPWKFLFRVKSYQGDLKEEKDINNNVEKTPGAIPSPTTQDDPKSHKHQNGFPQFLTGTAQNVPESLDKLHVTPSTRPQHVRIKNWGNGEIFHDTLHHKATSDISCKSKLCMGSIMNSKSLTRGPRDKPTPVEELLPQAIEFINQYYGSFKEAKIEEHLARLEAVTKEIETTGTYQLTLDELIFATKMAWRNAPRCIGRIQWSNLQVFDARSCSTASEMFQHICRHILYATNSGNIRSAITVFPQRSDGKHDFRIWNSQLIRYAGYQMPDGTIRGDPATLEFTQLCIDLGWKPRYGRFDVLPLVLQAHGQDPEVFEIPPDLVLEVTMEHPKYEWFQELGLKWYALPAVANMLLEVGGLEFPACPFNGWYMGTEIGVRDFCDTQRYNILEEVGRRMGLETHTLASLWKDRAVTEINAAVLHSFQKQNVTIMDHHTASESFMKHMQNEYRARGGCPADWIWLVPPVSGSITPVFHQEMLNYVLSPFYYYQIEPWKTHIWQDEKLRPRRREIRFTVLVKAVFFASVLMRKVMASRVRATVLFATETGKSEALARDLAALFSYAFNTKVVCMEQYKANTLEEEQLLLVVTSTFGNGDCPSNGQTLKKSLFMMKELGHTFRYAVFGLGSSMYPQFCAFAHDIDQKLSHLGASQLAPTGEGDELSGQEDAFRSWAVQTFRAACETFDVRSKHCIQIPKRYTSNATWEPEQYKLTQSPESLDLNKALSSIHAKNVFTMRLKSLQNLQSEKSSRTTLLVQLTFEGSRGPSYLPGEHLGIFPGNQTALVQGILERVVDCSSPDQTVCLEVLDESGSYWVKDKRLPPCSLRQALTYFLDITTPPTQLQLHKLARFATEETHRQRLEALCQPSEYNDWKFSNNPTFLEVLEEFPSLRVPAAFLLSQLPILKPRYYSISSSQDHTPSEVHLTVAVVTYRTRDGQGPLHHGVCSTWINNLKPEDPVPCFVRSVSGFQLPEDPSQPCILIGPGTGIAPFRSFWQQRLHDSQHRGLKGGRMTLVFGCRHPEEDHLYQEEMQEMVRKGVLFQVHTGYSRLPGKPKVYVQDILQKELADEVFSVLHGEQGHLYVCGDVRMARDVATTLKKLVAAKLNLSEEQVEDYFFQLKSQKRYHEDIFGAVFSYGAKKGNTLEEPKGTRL

The source of these data is ChEMBL document CHEMBL1140983, “Pyrazoles and pyrazolines as neural and inducible nitric oxide synthase (nNOS and iNOS) potential inhibitors (III)” (Eur J Med Chem, 2008).

Chain of Nitric oxide synthase 1 (Rattus norvegicus) (P29476 whole entry): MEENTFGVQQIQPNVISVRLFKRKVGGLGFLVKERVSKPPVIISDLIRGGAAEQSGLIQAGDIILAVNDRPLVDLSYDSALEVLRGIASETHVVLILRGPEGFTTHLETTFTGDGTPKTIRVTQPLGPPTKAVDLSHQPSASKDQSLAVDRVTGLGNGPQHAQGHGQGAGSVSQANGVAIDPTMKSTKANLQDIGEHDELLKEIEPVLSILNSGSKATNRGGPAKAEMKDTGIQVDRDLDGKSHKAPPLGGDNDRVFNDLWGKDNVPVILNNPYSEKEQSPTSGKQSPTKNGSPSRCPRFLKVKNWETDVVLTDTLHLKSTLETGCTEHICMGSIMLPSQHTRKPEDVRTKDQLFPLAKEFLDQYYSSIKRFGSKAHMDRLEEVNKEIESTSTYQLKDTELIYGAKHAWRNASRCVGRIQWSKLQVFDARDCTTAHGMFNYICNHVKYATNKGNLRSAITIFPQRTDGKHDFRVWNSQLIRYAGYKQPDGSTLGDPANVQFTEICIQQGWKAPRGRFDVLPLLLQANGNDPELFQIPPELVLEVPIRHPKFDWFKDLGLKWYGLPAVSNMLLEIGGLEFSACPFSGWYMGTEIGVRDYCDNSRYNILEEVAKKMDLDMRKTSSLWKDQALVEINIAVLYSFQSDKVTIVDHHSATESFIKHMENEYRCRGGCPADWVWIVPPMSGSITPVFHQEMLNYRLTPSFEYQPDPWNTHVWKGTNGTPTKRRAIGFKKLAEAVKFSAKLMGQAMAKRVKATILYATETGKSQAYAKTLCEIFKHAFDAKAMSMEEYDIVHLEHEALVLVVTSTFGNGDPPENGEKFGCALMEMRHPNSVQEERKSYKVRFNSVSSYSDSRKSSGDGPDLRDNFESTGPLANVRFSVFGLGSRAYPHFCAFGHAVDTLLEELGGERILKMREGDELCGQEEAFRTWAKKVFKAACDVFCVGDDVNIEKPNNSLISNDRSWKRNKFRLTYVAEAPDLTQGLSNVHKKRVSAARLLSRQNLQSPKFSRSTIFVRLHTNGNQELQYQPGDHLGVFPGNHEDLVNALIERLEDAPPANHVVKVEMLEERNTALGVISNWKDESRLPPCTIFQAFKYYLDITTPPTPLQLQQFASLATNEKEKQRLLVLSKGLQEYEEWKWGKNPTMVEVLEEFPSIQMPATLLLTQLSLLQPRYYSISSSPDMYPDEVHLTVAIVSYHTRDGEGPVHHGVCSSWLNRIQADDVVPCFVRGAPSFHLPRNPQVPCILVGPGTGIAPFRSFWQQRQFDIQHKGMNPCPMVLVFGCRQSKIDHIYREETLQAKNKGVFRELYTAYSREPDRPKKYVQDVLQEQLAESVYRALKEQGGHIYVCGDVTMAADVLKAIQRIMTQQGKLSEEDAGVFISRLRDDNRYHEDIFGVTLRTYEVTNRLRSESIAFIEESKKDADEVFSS

With `CCOC(=O)C1CC(C(=O)c2ccccc2N)=NN1CC` (stereo not drawn), the inhibition in experiment [1] was 22.1%; in experiment [2], -1.5%.

Regarding `CCCCn1nc(C(=O)c2cc(OC)ccc2N)cc1C(=O)OCC`, the results for the inhibition in experiment [1] and in experiment [2] were 26.2% and 20.5%, respectively.

Turning to `CCOC(=O)C1CC(C(=O)c2cc(OC)ccc2N)=NN1Cc1ccccc1` (stereo not drawn), the inhibition in experiment [1] was 9.3%; in experiment [2] it was 10.5%.

Turning to `CCOC(=O)C1CC(C(=O)c2cc(Cl)ccc2N)=NN1Cc1ccccc1` (stereo not drawn), the inhibition was found to be 18.3% in experiment [1] and 17.3% in experiment [2].

With `CCCCN1N=C(C(=O)c2cc(Cl)ccc2N)CC1C(=O)OCC` (stereo not drawn), the inhibition in experiment [1] is 38.5%; in experiment [2], 10.5%.

As for `CCOC(=O)c1cc(C(=O)c2cc(Cl)ccc2N)nn1CC`, the figures for the inhibition in experiment [1] and in experiment [2] were 35.5% and 27.5%, respectively.

As for `CCOC(=O)c1cc(C(=O)c2cc(Cl)ccc2N)nn1C`, the inhibition in experiment [1] is 14.5%; in experiment [2] it was 7.3%.

As to `CCCCn1nc(C(=O)c2cc(Cl)ccc2N)cc1C(=O)OCC`, the inhibition in experiment [1] is 7.8%; in experiment [2], 18.7%.

`CCOC(=O)C1CC(C(=O)c2ccccc2N)=NN1C` (stereo not drawn): the results for the inhibition in experiment [1] and in experiment [2] were -9.8% and 12.7%, respectively.

Regarding `CCCCN1N=C(C(=O)c2cc(OC)ccc2N)CC1C(=O)OCC` (stereo not drawn), the inhibition in experiment [1] was -10%; in experiment [2], 18.6%.

Consider `CCOC(=O)C1CC(C(=O)c2cc(Cl)ccc2N)=NN1` (stereo not drawn), for which the inhibition stood at 32.1% in experiment [1] and 19.1% in experiment [2].

Regarding `CCOC(=O)C1CC(C(=O)c2ccccc2N)=NN1Cc1ccccc1` (stereo not drawn), the inhibition amounted to 28.4% in experiment [1] and 9.4% in experiment [2].

For the compound `CCOC(=O)C1CC(C(=O)c2cc(Cl)ccc2N)=NN1C` (stereo not drawn), the inhibition in experiment [1] turned out to be 1.3%; in experiment [2], 22.9%.

In the case of `CCOC(=O)c1cc(C(=O)c2ccccc2N)nn1CC`, the inhibition amounted to 39.5% in experiment [1] and 12.5% in experiment [2].

As for `CCOC(=O)c1cc(C(=O)c2cc(OC)ccc2N)nn1CC`, the inhibition in experiment [1] was 20.3%; in experiment [2], 24.6%.

As to `CCOC(=O)c1cc(C(=O)c2ccccc2N)nn1Cc1ccccc1`, the inhibition was determined as 21.9% in experiment [1] and 13.5% in experiment [2].

Regarding `CCOC(=O)c1cc(C(=O)c2cc(Cl)ccc2N)n[nH]1`, the values for the inhibition in experiment [1] and in experiment [2] were 40.2% and 12.8%, respectively.

Regarding `CCOC(=O)c1cc(C(=O)c2cc(OC)ccc2N)nn1Cc1ccccc1`, the inhibition in experiment [1] was 19.4%; in experiment [2], 30.5%.

`CCOC(=O)C1CC(C(=O)c2cc(OC)ccc2N)=NN1C` (stereo not drawn): the values for the inhibition in experiment [1] and in experiment [2] were -7.8% and 0.6%, respectively.

With `CCOC(=O)C1CC(C(=O)c2cc(OC)ccc2N)=NN1CC` (stereo not drawn), the inhibition in experiment [1] stood at 1.7%; in experiment [2], 17.1%.

Regarding `CCCCN1N=C(C(=O)c2ccccc2N)CC1C(=O)OCC` (stereo not drawn), the inhibition was 29.6% in experiment [1] and 12.2% in experiment [2].

Regarding `CCOC(=O)c1cc(C(=O)c2cc(Cl)ccc2N)nn1Cc1ccccc1`, the results for the inhibition in experiment [1] and in experiment [2] were 2.7% and 50.4%, respectively.

Consider `CCCCn1nc(C(=O)c2ccccc2N)cc1C(=O)OCC`, for which the inhibition in experiment [1] was 21.9%; in experiment [2] it was 5.4%.

Consider `CCOC(=O)C1CC(C(=O)c2cc(Cl)ccc2N)=NN1CC` (stereo not drawn), for which the inhibition in experiment [1] came out at 41.5%; in experiment [2] it was 14.7%.
